Assay results: PMC5696082 (Analytical biochemistry, 2017)

Experiments:
hCE2 [1] = biological target: T1, hCE2 (Homo sapiens, UniProt O00748); experiment: Specific activity of hCE2 towards substrates; type: biochemical
T1 sequence (O00748 27-559): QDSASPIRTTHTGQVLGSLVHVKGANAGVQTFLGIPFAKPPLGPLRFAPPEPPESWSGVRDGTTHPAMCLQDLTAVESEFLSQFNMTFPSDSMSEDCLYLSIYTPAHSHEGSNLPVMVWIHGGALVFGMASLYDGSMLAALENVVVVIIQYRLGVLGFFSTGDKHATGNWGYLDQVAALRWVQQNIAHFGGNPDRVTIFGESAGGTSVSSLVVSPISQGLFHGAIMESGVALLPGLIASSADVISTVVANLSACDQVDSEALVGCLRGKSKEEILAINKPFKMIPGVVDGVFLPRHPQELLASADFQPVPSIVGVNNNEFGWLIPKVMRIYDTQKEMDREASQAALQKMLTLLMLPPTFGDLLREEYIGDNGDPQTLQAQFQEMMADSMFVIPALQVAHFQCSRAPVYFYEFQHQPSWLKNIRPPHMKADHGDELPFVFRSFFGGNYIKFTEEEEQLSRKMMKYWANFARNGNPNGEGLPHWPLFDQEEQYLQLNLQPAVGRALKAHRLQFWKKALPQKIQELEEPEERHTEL
Outline: (§1)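 Enzymes expressed in baculovirus-infected High Five cells: hCE1 CHAPS-solubilised from the 100,000 g pellet, then DEAE-purified; hCE2/hCE3 crude soluble fraction; FAAH crude insoluble fraction. Substrate added to 50 µM final in 100 mM sodium phosphate pH 8.0, 0.1 mg/mL BSA, 1% DMSO. Fluorescence read every 30 s for ≥10 min at 37°C. Rates corrected for estimated purity: hCE1 25%, hCE2 4%, hCE3 3.5% (3% in footnotes), FAAH 6.9%. Triplicates.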

hCE1 [2] = biological target: T2, hCE1 (Homo sapiens, UniProt P23141); experiment: Kinetic properties; type: biochemical
T2 sequence (P23141 18-567): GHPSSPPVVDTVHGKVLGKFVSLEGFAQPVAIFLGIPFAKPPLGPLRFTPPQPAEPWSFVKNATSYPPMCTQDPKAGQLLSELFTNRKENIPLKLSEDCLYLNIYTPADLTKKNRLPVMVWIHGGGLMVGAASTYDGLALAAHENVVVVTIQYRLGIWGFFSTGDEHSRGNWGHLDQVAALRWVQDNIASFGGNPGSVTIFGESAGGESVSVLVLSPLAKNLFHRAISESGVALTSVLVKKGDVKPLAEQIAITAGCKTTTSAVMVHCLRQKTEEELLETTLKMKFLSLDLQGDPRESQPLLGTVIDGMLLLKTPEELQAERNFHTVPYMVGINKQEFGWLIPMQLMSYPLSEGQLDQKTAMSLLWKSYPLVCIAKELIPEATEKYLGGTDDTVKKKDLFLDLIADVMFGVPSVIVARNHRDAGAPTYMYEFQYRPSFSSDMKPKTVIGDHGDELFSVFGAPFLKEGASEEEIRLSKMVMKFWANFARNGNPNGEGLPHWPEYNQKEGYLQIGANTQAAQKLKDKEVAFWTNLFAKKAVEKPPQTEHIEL

hCE1 [3] = biological target: T2, hCE1; experiment: Specific activity of hCE1 towards substrates; type: biochemical
Outline: as §1

Lung S9 = experiment: Substrate hydrolysis by pooled tissue S9, lung; type: biochemical, human
Outline: (§2)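 Commercial pooled human tissue S9 fraction added to substrate at 50 µM final in 100 mM sodium phosphate, pH 8.0, 0.1 mg/mL BSA. Fluorescence monitored every 30 s for at least 10 min at 37°C. Specific activity given as the mean of triplicates in one experiment, or mean ± standard deviation of 3 independent experiments run in triplicate.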

Kidney S9 = experiment: Substrate hydrolysis by pooled tissue S9, kidney; type: biochemical, human
Outline: as §2

hCE1 [4] = biological target: T2, hCE1; experiment: Limit of detection and quantification for hCE1 using partially purified enzyme; type: biochemical; details: for LOD for hCE1: S/N > 3; for LOD for hCE1 / LOQ for hCE1: [S] = 50 µM; for LOQ for hCE1: S/N > 9
Outline: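 Partially purified recombinant hCE1, without any matrix, diluted into wells with substrate at 50 µM. Assay run in 100 mM sodium phosphate, pH 8, 0.1 mg/mL BSA, 1% DMSO, at 37°C. S/N taken as mean signal of enzyme wells over the SD of […], quadruplicates in one experiment. LOD set as the lowest level with S/N > 3; LOQ as S/N > 9.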

Intestine S9 = experiment: Substrate hydrolysis by pooled tissue S9, intestine; type: biochemical, human
Outline: as §2

hCE2 [5] = biological target: T1, hCE2; experiment: Kinetic properties; type: biochemical
Liver S9 = experiment: Substrate hydrolysis by pooled tissue S9, liver; type: biochemical, human
Outline: as §2

FAAH = biological target: T3, FAAH (Homo sapiens, UniProt O00519); experiment: Specific activity of FAAH towards substrates; type: biochemical
T3 sequence (O00519 1-579): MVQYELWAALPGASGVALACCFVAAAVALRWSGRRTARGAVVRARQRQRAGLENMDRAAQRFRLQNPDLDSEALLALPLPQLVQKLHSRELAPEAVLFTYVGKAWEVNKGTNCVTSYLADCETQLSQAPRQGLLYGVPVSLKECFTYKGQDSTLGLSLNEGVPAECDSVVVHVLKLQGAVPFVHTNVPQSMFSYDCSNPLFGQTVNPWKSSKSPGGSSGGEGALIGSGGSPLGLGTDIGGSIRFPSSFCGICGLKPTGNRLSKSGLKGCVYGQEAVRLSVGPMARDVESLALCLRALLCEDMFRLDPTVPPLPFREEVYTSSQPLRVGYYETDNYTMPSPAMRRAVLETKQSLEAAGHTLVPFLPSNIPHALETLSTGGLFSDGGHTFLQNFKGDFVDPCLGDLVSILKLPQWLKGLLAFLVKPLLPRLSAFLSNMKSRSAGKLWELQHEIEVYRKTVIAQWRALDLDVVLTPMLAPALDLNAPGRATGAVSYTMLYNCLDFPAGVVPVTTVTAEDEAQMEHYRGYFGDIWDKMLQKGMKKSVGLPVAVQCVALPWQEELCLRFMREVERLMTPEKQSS
Outline: as §1

[6] = Kinetic mode (30 s intervals for 30 minutes)

## CCCCC(C)CCC(=O)Nc1ccc(OC)nc1C (stereo not shown) [4-MOMMP, N-(6-methoxy-2-methylpyridin-3-yl)-4-methyloctanamide]
hCE2 [1]
  Selectivity of hCE1 turnover compared to hCE2: 40- to 50 fold
hCE2 [1]; Table 3, [S] = 50 µM, 37°C, pH 8, estimated 4% purity
  hCE2 Specific activity: 13 pmol/min/µg
hCE2 [1]; Table 6, hCE2
  Hydrolysis Specific Activity: 6.4 ± 0.7 pmol/min/µg
hCE1 [2]
  Catalytic efficiency of hCE1, fold lower than that of CMNA: approximately 16 fold
  Vmax with hCE1, fold lower than CMNA: 3 fold
  Vmax, fold higher with hCE1 than hCE2: 120 fold
hCE1 [3]
  Turnover by hCE1, times lower than CMNA: 10 times
hCE1 [3]; 13 other esterases / serine hydrolases
  Preference of hCE1 over the other esterases tested: ≥ 10 fold
hCE1 [3]; Table 6, hCE1
  Hydrolysis Specific Activity: 370 ± 27 pmol/min/µg
Lung S9
  Hydrolysis Specific Activity: 0.20 ± 0.02 pmol/min/µg
Kidney S9
  Hydrolysis Specific Activity: <0.05 pmol/min/µg
hCE1 [4]
  Time over which hCE1 hydrolysis remained linear: at least 24 hours
hCE1 [4]; Endpoint mode 1 hour
  LOD for hCE1: 0.06 ng
  LOQ for hCE1: 2.0 ng
hCE1 [4]; Endpoint mode 4 hours
  LOD for hCE1: 0.03 ng
  LOQ for hCE1: 0.12 ng
hCE1 [4]; Endpoint mode 24 hours
  LOD for hCE1: 0.008 ng
  LOQ for hCE1: 0.03 ng
hCE1 [4]; [6]
  LOD for hCE1: 3.9 ng
  LOQ for hCE1: 16 ng
hCE1 [4]; kinetic mode, short time (<30 minutes)
  Limit of quantification for hCE1, fold higher than CMNA: 4 fold
Intestine S9
  Hydrolysis Specific Activity: <0.05 pmol/min/µg
hCE2 [5]
  KM for hCE2, fold lower than that of hCE1: 3 fold
Liver S9
  Hydrolysis Specific Activity: 5.5 ± 0.4 pmol/min/µg
FAAH
  Selectivity of hCE1 over FAAH (turnover): 10 fold
